We go through 19 molecules from ChEMBL document CHEMBL4385592, “4-Imidazo[2,1-b]thiazole-1,4-DHPs and neuroprotection: preliminary study in hits searching” (Eur J Med Chem, 2019).

In series [1] the target is T1, Voltage-gated L-type calcium channel (Homo sapiens, UniProt Q13936+Q13698+Q01668+O60840). As to the kind of experiment: Inhibition of voltage-dependent L-type calcium channel in human U373MG cells assessed as protection against oxygen glucose deprivation/reperfusion-induced injury by measuring recovery of cell viability at 20 uM administered at onset of reperfusion period measured after 16 hrs by alamar blue assay relative to control. Type of series: cell-based. In outline:
(§1)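 U-373 MG astrocytoma cells seeded at 30000 cells/ml and grown 24 or 48 h (37 °C/5% CO2). OGD: 24 h at 37 °C in glucose-free DMEM pre-bubbled with 95% N2/5% CO2, in a sealed nitrogen-flushed chamber. Then 16 h reperfusion in normal medium; compounds added at reperfusion, diluted from DMSO stock (DMSO ≤0.1%). Viability by alamarBlue, 4 h at 37 °C, fluorescence ex 530–560/em 590 nm. Expressed as % recovery from injury, mean ± S.E. of ≥3 experiments in sixuplicate.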

In series [2] the target is T1, Voltage-gated L-type calcium channel. As to the kind of experiment: Inhibition of voltage-dependent L-type calcium channel in human SH-SY5Y cells assessed as protection against glutamate-induced excitotoxicity by measuring recovery of cell viability at 1 uM measured after 24 hrs by alamar blue-based fluorescence method relative to control.
The target is the same in series [3]. As to the kind of experiment: Inhibition of voltage-dependent L-type calcium channel in human U373MG cells assessed as protection against oxygen glucose deprivation/reperfusion-induced injury by measuring recovery of cell viability at 1 uM administered at onset of reperfusion period measured after 16 hrs by alamar blue assay relative to control. It is filed as cell-based. The gist of the method:
as §1

Series [4] has the same target. Nature of the series: Inhibition of voltage-dependent L-type calcium channel in human SH-SY5Y cells assessed as protection against glutamate-induced excitotoxicity by measuring recovery of cell viability at 20 uM measured after 24 hrs by alamar blue-based fluorescence method relative to control.
Series [5] deals with T2, Voltage-gated L-type calcium channel (Rattus norvegicus, UniProt P22002+Q02485+P27732). As to the kind of experiment: Inhibition of voltage-dependent L-type calcium channel in Wistar rat brain slices assessed as protection against oxygen glucose deprivation/reperfusion-induced injury by measuring recovery of LDH release at 20 uM administered at onset of reperfusion period measured after 90 mins by spectrophotometric assay relative to control. Also on record: scale not given: the % may be the effect or the level left. Conditions: 1.5 h.

The target of series [6] is T2, Voltage-gated L-type calcium channel. Nature of the series: Inhibition of voltage-dependent L-type calcium channel in Wistar rat brain slices assessed as protection against oxygen glucose deprivation/reperfusion-induced injury by measuring recovery of edema formation at 20 uM administered at onset of reperfusion period measured after 90 mins relative to control. Further details: scale not given: the % may be the effect or the level left. Conditions: 1.5 h.

Series [7] can be described thus: Selectivity ratio of EC50 for negative chronotropic activity in guinea pig spontaneously beating right atrium to EC50 for negative inotropic activity in guinea pig left atrium. Type of series: ADME, tissue-based, Cavia porcellus.
Series [8] has as its system Left cardiac atrium. As to the kind of experiment: Negative inotropic activity in guinea pig left atrium assessed as decrease in developed tension at 0.001 to 100 uM relative to control. Type of series: ADME, tissue-based. Conditions: Cavia porcellus.
Series [9] concerns Aorta. As to the kind of experiment: Inhibition of calcium-induced contraction in K+-depolarized guinea pig aortic strips at 10^-4 M relative to control. It is filed as tissue-based. Conditions: Cavia porcellus.
For series [10], the system named is Left cardiac atrium. Nature of the series: Negative inotropic activity in guinea pig left atrium assessed as decrease in developed tension at 5 x 10^-6 M relative to control. It is filed as ADME, tissue-based, Cavia porcellus. Also on record: scale not given: the % may be the effect or the level left. Conditions: 5 µM.
Series [11] has as its system Right cardiac atrium. As to the kind of experiment: Negative chronotropic activity in guinea pig spontaneously beating right atrium assessed as decrease in atrial rate. Type of series: tissue-based. Conditions: Cavia porcellus.
The test system of series [12] is Right cardiac atrium. Nature of the series: Negative chronotropic activity in guinea pig spontaneously beating right atrium assessed as decrease in atrial rate at 10^-5 M relative to control. Conditions: 10 µM. Also on record: scale not given: the % may be the effect or the level left. Type of series: ADME, tissue-based, Cavia porcellus.
In series [13] the test system is Aorta. Nature of the series: Inhibition of calcium-induced contraction in K+-depolarized guinea pig aortic strips at 5 x 10^-5 M relative to control. It is filed as tissue-based. Conditions: Cavia porcellus.
In series [14] the test system is Left cardiac atrium. Nature of the series: Negative inotropic activity in guinea pig left atrium assessed as decrease in developed tension at 10^-6 M relative to control. It is filed as ADME, tissue-based, Cavia porcellus. Also on record: scale not given: the % may be the effect or the level left. Conditions: 1 µM.
For series [15], the system named is Left cardiac atrium. As to the kind of experiment: Negative inotropic activity in guinea pig left atrium assessed as decrease in developed tension at 10^-5 M relative to control. Conditions: 10 µM. Further details: scale not given: the % may be the effect or the level left.

As for `COC(=O)C1=C(C)NC(C)=C(C(=O)OC)C1c1c(-c2ccc(C(F)(F)F)cc2)nc2sccn12`, the Activity in series [1] is given as under 5%; in [2], 17.5%; in series [3] it was under 5%; in series [4], 36.6%.
`COC(=O)C1=C(C)NC(C)=C(C(=O)OC)C1c1c(-c2ccc(OC(F)(F)F)cc2)nc2sccn12`: the Activity in [5] was determined as 93.8%; in series [1], 54.2%; in series [6], 93.8%; in [2], 37.4%; in series [3], 52.3%; in [4], 37.7%.
As for `CCOC(=O)C1=C(C)NC(C)=C(C(=O)OCC)C1c1c(-c2cc(OC)ccc2OC)nc2sccn12`, the Activity in series [5] worked out at 87%; in series [1], 65.7%; in series [6] it was 75.8%; in [2], 42.8%; in series [3] it was 36.6%; in series [4], 67.4%.
For `COC(=O)C1=C(C)NC(C)=C(C(=O)OC)C1c1c(-c2ccccc2OC)nc2sccn12`, the Activity in [1], in series [2], in [3] and in series [4] was under 5% throughout.
`COC(=O)C1=C(C)NC(C)=C(C(=O)OC)C1c1c(-c2cc(OC)c([N+](=O)[O-])cc2OC)nc2sccn12`: the Activity in series [1] is under 5%; in series [2] it was 31.5%; in series [3], under 5%; in series [4] it was 46.3%.
On to `COC(=O)C1=C(C)NC(C)=C(C(=O)OC)C1c1c(-c2cc(OC)ccc2OC)nc2sc(Cl)cn12`, for which the Activity in series [5] was found to be 81.3%; in series [1], 99.6%; in series [6], 91.8%; in series [2], 42%; in series [3], 78.8%; in [4] it was 108.4%.
For the molecule `COC(=O)C1=C(C)NC(C)=C(C(=O)OC)C1c1c(C(F)(F)F)nc2sccn12`, the Activity in series [5] was found to be 79.2%; in [1] it was 86.7%; in [6] it was 105.4%; in series [2], 44.1%; in [3], 73%; in series [4], 84.5%.
For `COC(=O)C1=C(C)NC(C)=C(C(=O)OC)C1c1c(C(F)(F)F)nc2sc(C)cn12`, the Activity is listed as 100.3% in series [5]; under 5% in [1]; 63.7% in series [6]; 35.4% in [2]; under 5% in [3]; 44.1% in series [4].
As for `COC(=O)C1=C(C)NC(C)=C(C(=O)OC)C1c1c(-c2cccc(OC)c2)nc2sccn12`, the Activity in [1], in series [2], in series [3] and in [4] was under 5% throughout.
In the case of `COC(=O)C1=C(C)NC(C)=C(C(=O)OC)C1c1c(-c2ccccc2)nc2scc(C)n12`, the Activity in [5] is on record as 100.65%; in series [1], under 5%; in series [6], 82.5%; in series [2] it was 85.1%; in series [3] it was under 5%; in [4], 130%.
Consider `COC(=O)C1=C(C)NC(C)=C(C(=O)OC)C1c1c(-c2cc(OC)ccc2OC)nc2sccn12`, for which the Activity in series [5] is 83.9%; in series [1] it was 96.7%; in [6], 77.6%; in [2], 51.9%; in series [3], 82.9%; in series [4], 99%.
For the molecule `COC(=O)C1=C(C)NC(C)=C(C(=O)OC)C1c1c(-c2c(OC)ccc(OC)c2[N+](=O)[O-])nc2sc(Cl)cn12`, the Activity in series [1] is on record as under 5%; in series [2] it was 13.1%; in series [3] it was under 5%; in [4] it was 36.8%.
For the molecule `C=CCOC(=O)C1=C(C)NC(C)=C(C(=O)OCC=C)C1c1c(-c2cc(OC)c([N+](=O)[O-])cc2OC)nc2sccn12`, in series [7], the “Ratio EC50” value amounted to 95. The Activity was 51.2% in series [5]; under 5% in series [1]; 82% in [6]; 40.6% in [2]; 96% in the series with Left cardiac atrium [10]; under 5% in series [3]. In addition, the values for the Activity (in series [4]; in the series with Right cardiac atrium [12]) were 52.3% and 92%, respectively. The results for the EC50 in the series on Left cardiac atrium [8] and in the series on Right cardiac atrium [11] were 25 nM and 2380 nM, respectively. For the same molecule, the inhibition at 100 µM in the series on Aorta [9] was 15%.
For `CCOC(=O)C1=C(C)NC(C)=C(C(=O)OCC)C1c1c(-c2ccc(Cl)c([N+](=O)[O-])c2)nc2sc(C)cn12`, in [7], the Ratio EC50 lay in the range of 25 to 56. In addition, the Activity is on record as under 5% in series [5]; under 5% in series [1]; under 5% in [6]; under 5% in series [2]; 64% in the series with Left cardiac atrium [10]; under 5% in series [3]. Further, the Activity in [4] was under 5%; with Right cardiac atrium [12] it was 50%. For the same molecule, the EC50 was 190 nM with Left cardiac atrium [8] and 8480 nM in the series on Right cardiac atrium [11]. Further, the inhibition at 100 µM with Aorta [9] stood at 24%.
On to `CCOC(=O)C1=C(C)NC(C)=C(C(=O)OCC)C1c1c(-c2cc(OC)cc(OC)c2)nc2sc(Br)cn12`, for which the “Ratio EC50” value in [7] is under 10. Besides, the Activity in [5] is listed as 14.5%; in [1], 29.6%; in [6], under 5%; in series [2], 17.4%; in the series with Left cardiac atrium [14] it was 93%; in series [3] it was under 5%. Further, the Activity in series [4] is given as 42.4%; in the series with Right cardiac atrium [12], 80%. The inhibition at 50 µM in the series with Aorta [13] was determined as 7%. In addition, the EC50 in the series with Left cardiac atrium [8] worked out at 25 nM; in the series on Right cardiac atrium [11] it was 640 nM.
As to `CCOC(=O)C1=C(C)NC(C)=C(C(=O)OCC)C1c1c(-c2ccc(F)cc2)nc2sc(Cl)cn12`, the Ratio EC50 in series [7] lay within 25 to 56. Also, the Activity is listed as 61.9% in series [5]; 33.7% in series [1]; under 5% in series [6]; 44.9% in [2]; 62% with Left cardiac atrium [14]; 32.6% in [3]. Further, the Activity in series [4] worked out at 47.5%; in the series on Right cardiac atrium [12], 83%. Moreover, the figures for the EC50 with Left cardiac atrium [8] and in the series with Right cardiac atrium [11] were 49 nM and 1730 nM, respectively. For the same molecule, the inhibition at 100 µM with Aorta [9] worked out at 3%.
As to `CCOC(=O)C1=C(C)NC(C)=C(C(=O)OCC)C1c1c(-c2ccc(OC)c(OC)c2)nc2sc(Br)cn12`, the Activity turned out to be 57.8% in series [5]; 55.1% in series [1]; 89.1% in series [6]; 18.2% in series [2]; 39% with Left cardiac atrium [10]; 9% in series [3]. Moreover, the results for the Activity (in series [4]; with Right cardiac atrium [12]) were 33.4% and 90%, respectively. Further, in the series with Aorta [13], the inhibition at 50 µM was determined as 5%. In the series with Right cardiac atrium [11], the EC50 came out at 310 nM.
As to `CCOC(=O)C1=C(C)NC(C)=C(C(=O)OCC)C1c1c(-c2c(F)cccc2F)nc2sccn12`, the Activity is under 5% in [1]; 19.5% in series [2]; 33% in the series on Left cardiac atrium [14]; under 5% in series [3]; 27.7% in series [4]; 35% with Right cardiac atrium [12]. Also, the inhibition at 100 µM in the series with Aorta [9] stood at 28%.
On to `CCOC(=O)C1=C(C)NC(C)=C(C(=O)OCC)C1c1c(-c2cc(OC)ccc2OC)nc2sc(C)cn12`, for which the “Ratio EC50” value in series [7] was determined as 20. The Activity is under 5% in series [1]; under 5% in [2]; 89% in the series with Left cardiac atrium [15]; under 5% in [3]; under 5% in series [4]; 78% with Right cardiac atrium [12]. Further, the EC50 was 250 nM in the series with Left cardiac atrium [8] and 4810 nM with Right cardiac atrium [11]. Moreover, the inhibition at 100 µM in the series on Aorta [9] is 43%.
